Reference: ChEMBL document CHEMBL4477162, “Galanthamine, Plicamine, and Secoplicamine Alkaloids from Zephyranthes candida and Their Anti-acetylcholinesterase and Anti-inflammatory Activities” (J Nat Prod, 2016)
pIC50: −log10 of the molar value. Calls of active or inactive are those of the source. No cut-off for these calls is given here.

Key:
Acetylcholinesterase = Acetylcholinesterase (Electrophorus electricus, UniProt O42275); test: Inhibition of electric eel AChE using acetylthiocholine iodide as substrate measured every 13 secs by Ellman's method
RAW264.7 [1] = test: Cytotoxicity against mouse RAW264.7 cells at 200 uM; format: cell-based; conditions: raw264.7, 200 µM
RAW264.7 [2] = test: Antiinflammatory activity in mouse RAW264.7 cells assessed as inhibition of LPS-induced NO production after 24 hrs by Griess assay; format: functional, cell-based; conditions: RAW264.7, 24 h
Summary of the method: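 LPS-stimulated RAW 264.7 mouse macrophages; compound inhibition of NO production measured, with dexamethasone as positive control. The protocol follows a previously described method.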

RAW264.7 [3] = test: Antiinflammatory activity in mouse RAW264.7 cells assessed as inhibition of LPS-induced NO production at 200 uM after 24 hrs by Griess assay; format: functional, cell-based

Acetylcholinesterase, sequence (O42275 whole entry): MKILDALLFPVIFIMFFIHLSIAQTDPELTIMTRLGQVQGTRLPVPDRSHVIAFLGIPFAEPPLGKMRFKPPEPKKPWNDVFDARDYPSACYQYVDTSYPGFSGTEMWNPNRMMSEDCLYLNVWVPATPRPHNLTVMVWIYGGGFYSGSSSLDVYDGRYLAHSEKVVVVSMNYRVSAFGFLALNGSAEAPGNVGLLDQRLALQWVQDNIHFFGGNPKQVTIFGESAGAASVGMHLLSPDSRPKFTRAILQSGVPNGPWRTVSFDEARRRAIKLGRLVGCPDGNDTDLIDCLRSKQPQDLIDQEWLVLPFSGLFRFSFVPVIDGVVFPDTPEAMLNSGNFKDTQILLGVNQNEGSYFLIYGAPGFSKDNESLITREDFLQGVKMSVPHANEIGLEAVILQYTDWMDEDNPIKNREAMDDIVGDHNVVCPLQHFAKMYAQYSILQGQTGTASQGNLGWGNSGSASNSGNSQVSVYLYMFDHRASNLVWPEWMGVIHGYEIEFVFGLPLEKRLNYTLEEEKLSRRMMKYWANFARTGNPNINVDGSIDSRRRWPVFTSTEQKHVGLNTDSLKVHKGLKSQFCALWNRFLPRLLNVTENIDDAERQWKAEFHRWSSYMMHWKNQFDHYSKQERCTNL

| SMILES | inhibition (RAW264.7 [3]) | also measured |
| --- | --- | --- |
| CO[C@@H]1C=C[C@@]23c4cc5c(cc4CN(CCc4c[nH]c6ccccc46)[C@@H]2C(=O)N(C)[C@H]3C1)OCO5 | – | pIC50 (Acetylcholinesterase): 3.96; Activity (RAW264.7 [1]): Non-Toxic; pIC50 (RAW264.7 [2]): 4.74 |
| CN1CC[C@@]23CC[C@H](O)C[C@@H]2Oc2c(O)ccc(c23)C1 | inactive | – |
| CO[C@@H]1C=C[C@@]2(C(=O)N(CCC(C)C)Cc3cc4c(cc32)OCO4)[C@@H](N(C)C=O)C1 | – | Activity (RAW264.7 [1]): Non-Toxic; pIC50 (RAW264.7 [2]): 4.63 |
| COc1ccc2c3c1O[C@H]1C[C@@H](O)CC[C@@]31[C@@H](O)C[N+](C)([O-])C2 (stereo partly drawn) | inactive | – |
| CN1CC[C@@]23C=C[C@H](O)C[C@@H]2Oc2c(O)ccc(c23)C1 | inactive | – |
| COc1ccc2c3c1O[C@H]1C[C@@H](O)C=C[C@@]31[C@@H](O)CN(C)C2 | inactive | – |
| CCCCCCN1Cc2cc3c(cc2[C@@]24C=C[C@@H](OC)C[C@@H]2N(C)C(=O)[C@@H]14)OCO3 | inactive | – |
| CN1Cc2ccc(O)c3c2[C@@]2(CC[C@H](O)C[C@@H]2O3)[C@@H](O)C1 | inactive | – |
| CO[C@@H]1C=C[C@@]23c4cc5c(cc4CN(C)[C@@H]2C(=O)N(C)[C@H]3C1)OCO5 | inactive | – |
| CO[C@@H]1C=C[C@@]23c4cc5c(cc4C=N[C@@H]2C(=O)N(C)[C@H]3C1)OCO5 | inactive | – |
| CO[C@@H]1C=C[C@@]23c4cc5c(cc4C[N+]([O-])(CCC(C)C)[C@@H]2C(=O)N(C)[C@H]3C1)OCO5 (stereo partly drawn) | inactive | pIC50 (Acetylcholinesterase): 4.24 |
| COc1ccc2c3c1O[C@H]1C[C@@H](O)CC[C@@]31[C@@H](O)CN(C)C2 | inactive | – |
| CN1Cc2ccc(O)c3c2[C@@]2(C=C[C@H](O)C[C@@H]2O3)[C@@H](O)C1 | inactive | pIC50 (Acetylcholinesterase): 3.77 |
| CO[C@@H]1C=C[C@@]23c4cc5c(cc4C[N+]([O-])(CCc4ccc(O)cc4)[C@@H]2C(=O)N(C)[C@H]3C1)OCO5 (stereo partly drawn) | – | pIC50 (Acetylcholinesterase): 4.12; Activity (RAW264.7 [1]): Non-Toxic; pIC50 (RAW264.7 [2]): 5.12 |
| COc1ccc2c3c1O[C@H]1C[C@@H](O)C=C[C@@]31[C@@H](O)C[N+](C)([O-])C2 (stereo partly drawn) | inactive | – |
| CO[C@@H]1C=C[C@@]23c4cc5c(cc4CN(CCc4ccc(O)cc4)[C@@H]2C(=O)N(C)[C@H]3C1)OCO5 | inactive | – |
| CO[C@@H]1C=C[C@@]23c4cc5c(cc4CN(CCC(C)C)[C@@H]2C(=O)N(C)[C@H]3C1)OCO5 | inactive | – |
| CO[C@@H]1C=C[C@@]23c4cc5c(cc4CN(CCCC(=O)O)[C@@H]2C(=O)N(C)[C@H]3C1)OCO5 | – | Activity (RAW264.7 [1]): Non-Toxic; pIC50 (RAW264.7 [2]): 4.73 |
| CO[C@@H]1C=C[C@@]23c4cc5c(cc4CN(CCc4ccccc4)[C@@H]2C(=O)N(C)[C@H]3C1)OCO5 | – | Activity (RAW264.7 [1]): Non-Toxic; pIC50 (RAW264.7 [2]): 4.99 |
| COc1ccc2c3c1O[C@H]1C[C@@H](O)C=C[C@@]31CCN(C)C2 | inactive | – |
| CC[C@H](C)CN1Cc2cc3c(cc2[C@@]24C=C[C@@H](OC)C[C@@H]2N(C)C(=O)[C@@H]14)OCO3 | inactive | – |
| COc1ccc2c3c1O[C@H]1[C@@H](O)[C@@H](O)C=C[C@@]31[C@@H](O)CN(C)C2 | inactive | – |
| COc1ccc2c3c1O[C@H]1C[C@@H](O)CC[C@@]31CCN(C)C2 | inactive | – |
| CO[C@@H]1C=C[C@@]2(C(=O)N(C)Cc3cc4c(cc32)OCO4)[C@@H](N(C)C=O)C1 | inactive | – |
